Source: ChEMBL document CHEMBL3621129, “Investigation on the ZBG-functionality of phenyl-4-yl-acrylohydroxamic acid derivatives as histone deacetylase inhibitors” (Bioorg Med Chem Lett, 2015)

What was measured:
[1] = biological target: Histone deacetylase 2 (Homo sapiens, UniProt Q92769); assay: Inhibition of human HDAC2 after 40 mins by fluorescence analysis
[2] = system: HCT-116; assay: cells; type: functional, cell-based; details: Homo sapiens, HCT-116, 72 h
[3] = cells; type: functional, cell-based; details: Homo sapiens, NB-4, 72 h
[4] = cells; type: functional, cell-based; details: Homo sapiens, NCI-H460, 72 h
[5] = system: IGROV-1; assay: Growth inhibition of human IGROV1 cells after 72 hrs; type: functional, cell-based; details: IGROV-1, 72 h
Procedure, shortened: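 Cells exposed to compound for 72 h. Growth inhibition read by cell counting. IC50 (concentration giving 50% inhibition of cell growth) taken from dose–response curves. Values are means ± SD of three independent experiments.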

[6] = system: IGROV-1/Pt1 (Homo sapiens); assay: Growth inhibition of human IGROV1/Pt1 cells after 72 hrs; details: IGROV-1/Pt1, 72 h
[7] = biological target: Histone deacetylase 1 (Homo sapiens, UniProt Q13547); assay: Inhibition of HDAC1 (unknown origin)
[8] = biological target: T1, Protein deacetylase HDAC6 (Homo sapiens, UniProt Q9UBN7); assay: Inhibition of HDAC6 (unknown origin)
T1 sequence (Q9UBN7 whole entry): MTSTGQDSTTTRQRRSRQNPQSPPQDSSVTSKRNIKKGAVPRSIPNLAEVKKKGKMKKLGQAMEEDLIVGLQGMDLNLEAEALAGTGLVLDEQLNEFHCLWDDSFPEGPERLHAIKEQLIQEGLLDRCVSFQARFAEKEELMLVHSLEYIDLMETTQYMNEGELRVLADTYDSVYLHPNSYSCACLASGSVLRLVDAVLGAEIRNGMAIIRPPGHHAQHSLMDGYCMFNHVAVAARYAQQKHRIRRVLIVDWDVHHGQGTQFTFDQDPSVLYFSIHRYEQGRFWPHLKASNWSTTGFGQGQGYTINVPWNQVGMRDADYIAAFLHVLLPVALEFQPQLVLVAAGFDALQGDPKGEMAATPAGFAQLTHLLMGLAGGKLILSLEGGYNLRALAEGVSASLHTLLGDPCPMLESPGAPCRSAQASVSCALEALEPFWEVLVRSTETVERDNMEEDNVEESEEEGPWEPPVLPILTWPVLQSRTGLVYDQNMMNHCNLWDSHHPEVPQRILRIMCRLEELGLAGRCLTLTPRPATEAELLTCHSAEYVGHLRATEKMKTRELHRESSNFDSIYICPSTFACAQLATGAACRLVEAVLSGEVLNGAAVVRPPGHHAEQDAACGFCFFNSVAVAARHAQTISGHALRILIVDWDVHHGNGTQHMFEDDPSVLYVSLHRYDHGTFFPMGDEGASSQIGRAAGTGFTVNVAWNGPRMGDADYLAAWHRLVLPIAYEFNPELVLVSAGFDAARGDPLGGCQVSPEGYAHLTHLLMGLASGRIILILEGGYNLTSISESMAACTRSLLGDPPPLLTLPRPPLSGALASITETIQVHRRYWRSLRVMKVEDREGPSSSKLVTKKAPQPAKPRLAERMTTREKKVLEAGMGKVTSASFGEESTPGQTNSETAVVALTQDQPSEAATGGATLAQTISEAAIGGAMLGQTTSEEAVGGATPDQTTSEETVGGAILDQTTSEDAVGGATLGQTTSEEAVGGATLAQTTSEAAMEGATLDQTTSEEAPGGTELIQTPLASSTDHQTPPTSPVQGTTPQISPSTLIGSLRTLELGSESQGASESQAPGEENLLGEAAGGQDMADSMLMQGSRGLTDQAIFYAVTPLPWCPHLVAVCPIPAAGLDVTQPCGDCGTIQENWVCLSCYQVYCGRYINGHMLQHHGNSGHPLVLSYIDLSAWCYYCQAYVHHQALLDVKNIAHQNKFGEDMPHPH

Chain of Histone deacetylase 2 (Q92769 whole entry): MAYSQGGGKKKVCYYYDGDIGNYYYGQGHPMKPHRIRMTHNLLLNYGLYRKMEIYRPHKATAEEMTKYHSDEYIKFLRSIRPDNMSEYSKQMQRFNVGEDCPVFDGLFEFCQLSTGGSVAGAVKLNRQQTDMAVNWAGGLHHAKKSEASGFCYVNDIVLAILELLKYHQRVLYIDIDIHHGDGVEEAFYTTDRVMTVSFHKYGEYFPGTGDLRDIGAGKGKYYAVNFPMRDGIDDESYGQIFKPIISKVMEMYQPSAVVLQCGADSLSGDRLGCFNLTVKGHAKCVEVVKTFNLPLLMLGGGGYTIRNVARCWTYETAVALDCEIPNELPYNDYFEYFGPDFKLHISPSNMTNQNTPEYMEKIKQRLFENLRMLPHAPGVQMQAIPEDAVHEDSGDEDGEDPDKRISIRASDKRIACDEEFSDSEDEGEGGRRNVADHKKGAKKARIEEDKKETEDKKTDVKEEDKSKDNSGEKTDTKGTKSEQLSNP
Chain of Histone deacetylase 1 (Q13547 whole entry): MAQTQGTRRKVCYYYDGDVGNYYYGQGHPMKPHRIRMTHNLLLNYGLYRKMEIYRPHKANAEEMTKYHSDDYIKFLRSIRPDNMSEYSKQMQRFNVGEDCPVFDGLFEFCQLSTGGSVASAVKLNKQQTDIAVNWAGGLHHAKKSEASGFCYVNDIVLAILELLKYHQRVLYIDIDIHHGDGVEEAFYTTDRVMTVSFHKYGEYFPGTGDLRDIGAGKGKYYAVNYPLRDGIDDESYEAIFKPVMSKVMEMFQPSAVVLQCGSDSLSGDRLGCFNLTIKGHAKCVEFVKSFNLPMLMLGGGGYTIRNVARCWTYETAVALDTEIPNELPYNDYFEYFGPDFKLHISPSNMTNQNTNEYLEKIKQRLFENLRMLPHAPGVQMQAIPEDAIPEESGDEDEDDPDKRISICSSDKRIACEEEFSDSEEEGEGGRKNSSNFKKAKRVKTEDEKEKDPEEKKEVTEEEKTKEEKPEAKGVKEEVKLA

Row | SMILES | IC50 [1] [µM] | IC50 [2] [µM] | IC50 [3] [µM] | IC50 [4] [µM] | IC50 [7] [µM] | IC50 [8] [µM] | IC50 [5] [µM] | IC50 [6] [µM]
1 | O=C(N/C=C/c1ccc(-c2ccccc2)cc1)NOCc1ccccc1 | > 5 | 40 | > 20 | > 20 | – | – | 40 | > 50
2 | CC(=O)SCC(=O)/C=C/c1ccc(-c2ccccc2)cc1 | > 5 | 14 | > 20 | > 20 | – | – | 26.4 | 18.7
3 | N#CSC/C=C/c1ccc(-c2ccccc2)cc1 | > 5 | 12.6 | > 20 | 9.4 | – | – | 3.8 | 58.1
4 | O=C(CCCCCCC(=O)Nc1ccccc1)NO [VORINOSTAT] | – | – | – | – | – | – | – | 2.2

Now from value to compound, other results behind:

Row | IC50 [1] [µM] | IC50 [2] [µM] | IC50 [3] [µM] | IC50 [4] [µM] | IC50 [7] [µM] | IC50 [8] [µM] | SMILES | IC50 [5] [µM] | IC50 [6] [µM]
5 | > 5 | > 20 | > 10 | > 20 | – | – | O=C(O)/C=C/c1ccc(-c2ccccc2)cc1 | – | –
6 | > 5 | 11.9 | 7.1 | > 20 | – | – | NNC(=O)/C=C/c1ccc(-c2ccccc2)cc1 | 7.6 | 25.1
7 | > 5 | 16.4 | 9.8 | > 20 | – | – | NNC(=O)N/C=C/c1ccc(-c2ccccc2)cc1 | 14.5 | 26.7
8 | 1.05 | 4 | 1.96 | 9.5 | 1.31 | 1.05 | O=C(NO)N/C=C/c1ccc(-c2ccccc2)cc1 | 3.5 | 6.7
9 | > 5 | > 20 | > 20 | > 20 | – | – | O=C1/C(=C/c2ccc(-c3ccccc3)cc2)CCN1O | > 60 | > 60
10 | – | – | 0.9 | 5.4 | – | – | O=C(/C=C/c1ccc(-c2ccccc2)cc1)NO | – | 4
